Reference: the RNAGym collection of RNA variant scans (doi:10.1126/science.aae0568)
This sample holds only a part of the variants without activity.

B1: tRNA (parent)
chain: GUUCCGUUGGCGUAAUGGUAACGCGUCUCCCUCCUAAGGAGAAGACUGCGGGUUCGAGUCCCGUACGGAACG

Variants of: B1
Assay: yeast fitness relative to wild type (ratio to wild type); higher = fitter; tRNA-Arg(CCU), competitive growth, 37 C, YPD
Summary of the method: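 The tRNA-Arg(CCU) gene variants were made by chemical synthesis with a 3% per-site mutation rate at 69 sites and inserted at the native genomic locus of Saccharomyces cerevisiae. After pooling, the strains were competed in YPD at 37°C for 24 hours in six parallel replicates. Gene amplicons from the start population and each end population were read by 100-nucleotide paired-end sequencing, and Darwinian fitness relative to wild type was taken from genotype frequency changes. Genotypes needed ≥ 100 starting reads, and estimates < 0.5 were set to 0.5.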

Variant | yeast fitness
A14U C33A A42C G52A | 0.515
A42U A45U C49G | 0.526
G50A G52U G67C | ≤ 0.5
A15G C29A A40G G48A | ≤ 0.5
A37C G44A | 0.776
C5A C30U U54A | 0.537
U2A A15G C29U G41A | ≤ 0.5
C66U A69C | 0.743
C27U G58C | 1.02
C11U A65U A69C | 0.588
U7A C24G A69U | ≤ 0.5
A14C C31G | 0.502
G6C A15C A21C C34U A37U G56C U59G | ≤ 0.5
C5G A70G | 0.848
U19C C49A C62A | ≤ 0.5
G9A C27G C31U C46G G51C | 0.594
U19C G25C G58A | 0.625
U3A A14G A15G A20U A37G G41A | 0.525
C24G C49G | 0.544
C5U C33A C55U | ≤ 0.5
G9A U16C A57G | 0.598
C5G U19C U54C A69U | ≤ 0.5
C4G G48C | 0.822
A14G A70C | 0.803

Variant | yeast fitness
U16A G17C C61G A70C | ≤ 0.5
C46U G50A C66U | 0.792
U7A C46G A65C | 0.848
U7G G12C A14C A15G A37C A57U | ≤ 0.5
A36G G52C | 0.674
G10C A15U | 0.691
U7A C29G U32C G38A | ≤ 0.5
U16C A65C | 0.955
U2A U13A A14C C33U | ≤ 0.5
C5G U8C C55G | ≤ 0.5
G18A C34A U47C | ≤ 0.5
U13C A43U A69C | 0.766
A15G U28G A42U G48A C61U | ≤ 0.5
G17C C29G G39A A70U | ≤ 0.5
U3A U13G A70C | 0.784
U3G A15G | 0.846
A21G C49U C62G | 0.566
U7A G12A C34G C62U G68C | ≤ 0.5
A15U A45U | 0.593
A43G G44C C66U | 0.57
U3G C4U A14U A15U A20C C33G A40U C61G | 0.577
G17A C22U U32A C34U A37G A40U A69U | ≤ 0.5
G52C C62A | 0.596
U7A A21U G41A | 0.619

Variant | yeast fitness
U59A A65C | 0.892
G9A U13C C29G A69U | 0.53
C5G C29U C33U G39C | 0.724
A15U C24U | 0.627
G10C C22U C49U A70G | ≤ 0.5
C11U C27U C29A C33G C66A | ≤ 0.5
G39A A57G | 0.79
A15G G18A C49U | 0.669
C4U U28G G38A A43G C46A C49U | 0.608
G23C C30G G67A | ≤ 0.5
C33U U53C | 0.574
U16C A40U G50U | ≤ 0.5
G6A U7G C22G G50A | ≤ 0.5
C4G C22G A45C C55U | ≤ 0.5
C34U C46G A65U | 0.563
A20G A21U | 0.782
C29G C62A C66U | ≤ 0.5
U28G G51A C62G | ≤ 0.5
C30A A37G C55U A57G U64A | ≤ 0.5
G23A G67C | 0.86
G18A U28C U47A | ≤ 0.5
A15U G50C C60U | ≤ 0.5
C27U G51A U53A G63C | ≤ 0.5
C24U G68A | 0.697

Variant | yeast fitness
A21U A40C G56A | ≤ 0.5
U8G G17A A20C C22G C29G C34G C60U C62U A69G | ≤ 0.5
A20G C46U A70G | 0.794
G12A C24A A36C A70C | ≤ 0.5
C4G C30G A42U C55U C66A | ≤ 0.5
C22A C24G A43U C62A | ≤ 0.5
U3G G18A C30G G41U C49G | ≤ 0.5
C4U C62G | 0.808
C24A A37G C55U C60G | ≤ 0.5
U28G C55U G67C | ≤ 0.5
C30U U54A A70G | 0.518
G9A C46U C66U | 1.04
U8G C11G U32A A70C | 0.599
G44C C66A | 0.688
A57G U64G | 0.841
C31U C61A | 0.726
A15G U26G | 0.703
A15C G25C | 0.709
U2A C24U C30U C34U G52A | ≤ 0.5
U19C C29U C61U G68C | ≤ 0.5
U8A G18A C27U C31A | ≤ 0.5
G12C C22U | 0.955
A15G G23A G25A G38A A70U | ≤ 0.5
U26C U47G G50C C66A | 0.685

Variant | yeast fitness
C5U A14G U16A C30U | ≤ 0.5
G38A U47C C62U | 0.539
C22G C27U G68A | 0.623
G10C A40G C62G | ≤ 0.5
C11A C31U A69C A70G | ≤ 0.5
U32C C34A | 0.729
U32A G38A A57U | 0.557
C27G U28A A65U A70U | 0.558
C4A U32C A43C | 0.57
C33G U35C G39A | ≤ 0.5
G18C C27U C62G G63A C66G A69G | ≤ 0.5
C4G U35C | 0.942
G6A A20C A65U | 0.699
U2C C33G C34U C49U | ≤ 0.5
C11U A57G C61A | ≤ 0.5
C30G G51C | ≤ 0.5
A15G U16C C34U G44C C61U | ≤ 0.5
A15G U47G G56A | ≤ 0.5
C11U C33G U54A U64A | ≤ 0.5
A40C G56C C66G | ≤ 0.5
U35G A65G | 0.573
G39A A69G A70G | 0.946
G6A C11U A40G | ≤ 0.5
A15U G18A C27G G56C G68C | ≤ 0.5

Variant | yeast fitness
G10C C46A A69U | 0.615
U8C G10A C22G | ≤ 0.5
G18A G38A | 0.73
G38C A42C | 0.595
G23A U35G A70C | ≤ 0.5
U28G G50C A57U C62A | 0.619
C22U C31G A43U C49U C60A A70G | ≤ 0.5
C5A U7C C34A G41C C60U A70U | ≤ 0.5
G6A G41C A43G C49U | 0.745
G9A C34G C61U C66U | ≤ 0.5
C11G A20C A42C C49U A57U | ≤ 0.5
G17A C29U A57G U59C | ≤ 0.5
U8C C11A G25C U28A A40U | ≤ 0.5
U32G G67U | 0.547
C5G C30G G52A | 0.523
C5U A57G C66U | 0.655
G10A C34A U35A U54C | 0.522
U3A G48A G67A | 0.541
C4U G6A C49U | 0.706
C27A A40C | 0.775
A21U C33U A57U U59C C66U | 0.538
C11A C24U U32A U35C U59C | ≤ 0.5
G23C C24G G63C A65U | ≤ 0.5
A14G U54G A70C | ≤ 0.5

Variant | yeast fitness
A45G C46A | 0.916
G51A U53G G68A | ≤ 0.5
A14G C49G A57G | 0.557
U26A U32A | 0.805
U19C C55U U59C C61G | ≤ 0.5
C34G G68A | 0.586
G23C A45C C66G | ≤ 0.5
G38A U47C G56A | 0.673
U2A G25A | 0.828
C5A A37C | 0.77
G9A G68C | 0.857
C33A C46A C61G A69G | ≤ 0.5
U3C C11U G17A C49U | ≤ 0.5
G41C A69C | 0.858
A20G C46U G50C C61A A70C | 0.7
G6A G18A A36C U47G | ≤ 0.5
G12A C33G G38C | ≤ 0.5
G18A C33U A42G C60G C62G | ≤ 0.5
C22U G23C C55U C60G A70C | ≤ 0.5
C24G C30G C55G | ≤ 0.5
G18C C29G C31G A57C | 0.549
G48C C55U | 0.668
U7C A43C C55U | 0.543
